Here are results for three molecules from ChEMBL document CHEMBL3861959, “Synthesis and antiproliferative evaluation of novel 2-(4H-1,2,4-triazole-3-ylthio)acetamide derivatives as inducers of apoptosis in cancer cells” (Eur J Med Chem, 2016).

Assay [1] is described as follows: Induction of apoptosis in human PC3 cells assessed as upregulation of caspase-3 levels using DEVD-pNA substrate by ELISA. As to conditions: PC-3. The class given is functional, cell-based. In a few lines: (§1)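 Supernatant protein measured by Bradford. 200 µg protein incubated with pNA substrate (DEVD-pNA for caspase-3) using a colorimetric kit. Data given as mean ± SD; one-way ANOVA with Tukey test, p < 0.05.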

Assay [2] can be described thus: Cytotoxicity against human K562 cells assessed as cell growth at 10^-5 M after 48 hrs by SRB assay relative to control. The class given is functional. To be noted: K562, 48 h, read-out: Activity. The method, boiled down: (§2)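 NCI single-dose primary screen run under the US NCI protocol. Compounds tested at 10 µM across the 60-cell-line panel, with growth percent reported for each line.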

For assay [3], the system named is PC-3. In words: Induction of apoptosis in human PC3 cells assessed as downregulation of Bcl-2 levels by […]. The class given is functional, cell-based.
Assay [4] can be described thus: Cytotoxicity against human SKOV3 cells assessed as cell growth at 10^-5 M after 48 hrs by SRB assay relative to control. To be noted: SK-OV-3, 48 h, read-out: Activity. The class given is functional. In a few lines:
(§3)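 Single-dose NCI 60-cell-line screen run under the US NCI protocol. Compounds tested at 10 µM. Read-out is growth percent for each cell line.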

Assay [5] can be described thus: Cytotoxicity against human HCT116 cells assessed as cell growth at 10^-5 M after 48 hrs by SRB assay relative to control. The class given is functional. As to conditions: HCT-116, 48 h, read-out: Activity. In a few lines:
as §2

Assay [6] can be described thus: Cytotoxicity against human BT549 cells assessed as cell growth at 10^-5 M after 48 hrs by SRB assay relative to control. As to conditions: BT-549, 48 h, read-out: Activity. The class given is functional. The method, boiled down: as §2
Assay [7] deals with PC-3. The assay is described as follows: Disruption of mitochondrial membrane potential in human PC3 cells at 10 to 50 uM after 72 hrs by JC1 staining-based assay. The class given is functional, cell-based. The method, boiled down:
(§4)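 Cells seeded and treated with 10, 20 and 50 µM compound. Cells pelleted at 600 × g, resuspended in JC-1 dye, and incubated at 37 °C in 5% CO2 for 15 min. Green monomers mark disrupted membrane potential; orange aggregates mark intact potential.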

The nature of assay [8]: Cytotoxicity against human PC3 cells assessed as decrease in cell proliferation after 48 hrs by MTT assay. The class given is functional, cell-based. To be noted: PC-3, 48 h. The method, boiled down: (§5)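 MTT viability assay in A549, K562 and PC-3 cells. Media carried 10% FBS, 1% L-glutamine and penicillin/streptomycin, at 37 °C in 5% CO2. Cells seeded and left overnight, then exposed to 5–100 µM compound for 48 h. MTT added to 0.5 mg/ml final for 4 h, medium removed, and SDS buffer added. Data given as mean ± SD, analysed by ANOVA/Tukey.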

A short description of assay [9]: Cytotoxicity against human SK-MEL-28 cells assessed as cell growth at 10^-5 M after 48 hrs by SRB assay relative to control. The class given is functional. To be noted: SK-MEL-28, 48 h, read-out: Activity. In a few lines: as §3
Assay [10] can be described thus: (§6) Cytotoxicity against human K562 cells assessed as decrease in cell proliferation after 48 hrs by MTT assay. As to conditions: K562, 48 h. The class given is functional, cell-based. In a few lines: as §5
The test system of assay [11] is K562. Described as §6. The class given is functional, cell-based. In a few lines:
as §5

Assay [12] concerns K562. The assay is described as follows: Disruption of mitochondrial membrane potential in human K562 cells after 72 hrs by JC1 staining-based assay. The class given is functional, cell-based. In a few lines:
as §4

The test system of assay [13] is K562. The assay is described as follows: Induction of apoptosis in human K562 cells assessed as downregulation of Bcl-2 levels after 72 hrs by […]. The class given is functional, cell-based.
A short description of assay [14]: Induction of apoptosis in human K562 cells assessed as upregulation of caspase-3 levels using DEVD-pNA substrate after 72 hrs by ELISA. The class given is functional, cell-based. In a few lines:
as §1

The subject of assay [15] is A549. The assay is described as follows: Disruption of mitochondrial membrane potential in human A549 cells after 72 hrs by JC1 staining-based assay. The class given is functional, cell-based. In a few lines: as §4
The nature of assay [16]: Induction of apoptosis in human A549 cells assessed as upregulation of caspase-3 levels using DEVD-pNA substrate by ELISA. The class given is functional, cell-based. In a few lines:
as §1

A short description of assay [17]: Induction of apoptosis in human A549 cells assessed as upregulation of caspase-8 levels at 50 uM using IETD-pNA substrate by ELISA. The class given is functional, cell-based.
Assay [18] concerns A549. In words: Induction of apoptosis in human A549 cells assessed as downregulation of Bcl-2 levels by […]. The class given is functional, cell-based.
The nature of assay [19]: Cytotoxicity against human A549 cells assessed as decrease in cell proliferation after 48 hrs by MTT assay. The class given is functional, cell-based. As to conditions: A549, 48 h. In a few lines: as §5

Active and inactive are the calls of the source. The rule behind the calls is not given here.

Consider `Cc1ccc(C(C)C)c(OCc2nnc(SCC(=O)Nc3ccc(S(N)(=O)=O)cc3)n2Cc2ccccc2)c1`, for which the Activity result (in assay [1]; in the assay with PC-3 [3]) was “Dose-dependent effect” in each case. The growth at 10 µM in [2] is 78.4%; in assay [4], 109%; in assay [5] it was 66.1%; in [6], 65.8%; in [9], 89.3%. The outcome with PC-3 [7] was Active. The IC50 in assay [8] turned out to be 5.96 µM.
On to `CC(=O)Nc1ccc(OCc2nnc(SCC(=O)Nc3ccc(Br)cc3)n2Cc2ccccc2)cc1`, for which the IC50 in [10] was found to be 7.71 µM. Further, the Activity entry (in the assay on K562 [11]; in the assay with K562 [12]; in the assay with K562 [13]; in [14]) was “Dose-dependent effect” throughout. The growth at 10 µM in assay [2] came to 28.9%; in assay [4] it was 110%; in assay [5], 53.2%; in [6] it was 72.4%; in assay [9] it was 102%.
Regarding `Cc1ccc(C(C)C)c(OCc2nnc(SCC(=O)Nc3ccc(Cl)cc3)n2Cc2ccccc2)c1`, the growth at 10 µM in assay [2] came out at 97.5%; in [4] it was 109%; in assay [5], 52.9%; in [6], 97.4%; in assay [9], 113%. For the same molecule, the Activity entry (in the assay with A549 [15]; in assay [16]; in the assay with A549 [18]) was “Dose-dependent effect” in each case. Besides, in [17], the result was Active. Moreover, the IC50 in [19] amounted to 7.9 µM.
